Data from ChEMBL document CHEMBL1145345, “Galactosyl derivatives of L-arginine and D-arginine: synthesis, stability, cell permeation, and nitric oxide production in pituitary GH3 cells” (J Med Chem, 2006).
The source made the active and inactive calls. The calls are words filed in the database; no cut-off is given here.

Tests used:
Format in all cases: functional, cell-based
AEC = experiment: Increase in DAF2 monitored NO production in BAEC at 10 mM after 30 mins; settings: Bos taurus
Outline: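 Bovine aortic endothelial cells grown in DMEM/10% FBS, exposed to 10 mM compound in normal Krebs solution (pH 7.4) for 30 min at 37 °C. Then loaded with 10 µM DAF-2DA for 30 min, fixed with 4% paraformaldehyde for 5 min, and imaged by fluorescence microscopy (ex/em 495/515 nm). Output is % of Krebs-only control fluorescence.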

GH3 [1] = experiment: Area under DAF2 monitored nitrite production in GH3 cells-incubation period curve
GH3 [2] = experiment: Increase in DAF2 monitored NO production in GH3 cells at 30 mins
Outline: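 GH3 cells in F10 with 10% FBS and 15% horse serum, treated 30 min at 37 °C with 3, 10 or 30 mM compound in normal Krebs (pH 7.4). Loaded with 10 µM DAF-2DA for 30 min, fixed in 4% paraformaldehyde, and fluorescence read by densitometry at 495/515 nm. Reported as % of Krebs-only control; mean ± S.E. of three values from three sessions.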

GH3 [3] = experiment: Increase in DAF2 monitored nitrite production in GH3 cells at 30 mins

SMILES	Activity (AEC)	AUC (GH3 [1]) [ng·h/mL]	Activity (GH3 [2])	Activity (GH3 [3])
N=C(N)NCCC[C@H](N)C(=O)O	Active	1390	–	–
NC(N)=NCCC[C@H](N)C(=O)OC[C@H]1O[C@H](O)[C@H](O)[C@@H](O)[C@H]1O	Active	–	Active	Active
N=C(N)NCCC[C@@H](N)C(=O)O	Active	2470	–	–
NC(N)=NCCC[C@@H](N)C(=O)OC[C@H]1O[C@H](O)[C@H](O)[C@@H](O)[C@H]1O	Active	7500	–	–
